{"source": "the RNAGym collection of RNA variant scans (doi:10.1126/science.aae0568)", "parents": {"B1": {"name": "tRNA (parent)", "chain": "GUUCCGUUGGCGUAAUGGUAACGCGUCUCCCUCCUAAGGAGAAGACUGCGGGUUCGAGUCCCGUACGGAACG"}}, "note": "Variants at the floor of the assay were thinned out.", "data": [{"variants_of": "B1", "assay": "yeast fitness relative to wild type (ratio to wild type); higher = fitter; tRNA-Arg(CCU), competitive growth, 37 C, YPD", "summary_of_the_method": "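Gene amplicons from the start population and from each of six end populations were read by 100-nucleotide paired-end sequencing. Those end populations came from pooled Saccharomyces cerevisiae strains carrying tRNA-Arg(CCU) gene variants at the native locus, competed in YPD at 37°C for 24 hours. Fitness relative to wild type was worked out from changes in genotype frequencies. Genotypes needed ≥ 100 starting reads, and estimates < 0.5 were set to 0.5.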", "values": [{"variant": "GUUCGGUUGGCCUAAUGGUAACGCGUCUCCCUCCUAAGGAGAAGCUUGCGGGUUUGAGUCCUGUACGGAACG", "note": "[C5G G12C A45C C46U C55U C62U]", "yeast fitness": "≤ 0.5"}, {"variant": "GUUCGGUUCGCGUAAUGGUAACGCGUCUCCCUCCUAAGGAGAAGACUGCGGGUUCGACUCCCGUACGGAACG", "note": "[C5G G9C G58C]", "yeast fitness": "≤ 0.5"}, {"variant": "GUUCGGUUGGCCUAAUGAUAACGUGUCUUCCUCCUGAGGAGAAGACUGCGGGUUCGAGUCCCGUACGGCACG", "note": "[C5G G12C G18A C24U C29U A36G A69C]", "yeast fitness": "≤ 0.5"}, {"variant": "GUUCGGUUGACGUAAUGGUAACGCGUCUCCCUCCUACGGAGAAGACUGCGGGUUCAAGUCCCGUACGGAACG", "note": "[C5G G10A A37C G56A]", "yeast fitness": 0.567}, {"variant": "GUUCGGUUGGCGUAAUCGUAACGCGUCUCCCUCCUAAGGAGAAGACUGCGGGUUUGAGUCCCGUACGGAACG", "note": "[C5G G17C C55U]", "yeast fitness": "≤ 0.5"}, {"variant": "GUUCGGUUGGCGUAAUCGUAACGCGUCUCCCUCCUAAGGAGAAGACUGCGGGUUCGAGUCCCAUGCGGAACG", "note": "[C5G G17C G63A A65G]", "yeast fitness": "≤ 0.5"}, {"variant": "GUUCGGUUGGCGUAAUAGUAACGCGUCUCCCUCCUAAGGAGAAGAGUGCGGGUUCGAGUCCCGUACGGAACG", "note": "[C5G G17A C46G]", "yeast fitness": 0.538}, {"variant": "GUUCGGUUGGCGUAAUGGUAACGCGUCUCCCUCCUAAGGACAAGUCUGCGGGUUCGAGUCCCGUACGGAACG", "note": "[C5G G41C A45U]", "yeast fitness": 0.583}, {"variant": "GUUCGGUUGACGUAAUGGUAACGCGUCUCCCUCCUAAGGAGAAGACUGCGGGUUCGAGUCCCGUACGGAACG", "note": "[C5G G10A]", "yeast fitness": 0.804}, {"variant": "GUUCGGUUCGCGCAAUGGUAGCGCGUCUCCCUCCUAAGGAGAAGACUGCGGGUUCGAGUCCCGUACGGAACG", "note": "[C5G G9C U13C A21G]", "yeast fitness": "≤ 0.5"}, {"variant": "GUUCGGUUCGCGUAAUGGUUGCGGGUGUCCCUCCUAAGGAGAAGACUGCGGGUUCGAGUCCCGUACGAAACG", "note": "[C5G G9C A20U A21G C24G C27G G68A]", "yeast fitness": "≤ 0.5"}, {"variant": "GUUCGGUUGGCAUAAUGGUAACGCGUCUCCCUCCUAAGGAGAAGACUGCGGGUUCGAGUCCCGUACGGAACG", "note": "[C5G G12A]", "yeast fitness": 0.932}, {"variant": "GUUCGGUUGGCCUAAUGGUAACGAGUCUCCCUGCUAAGGAGAAGACUGGGGGUUCGAGUCCCGUGCGGAACG", "note": "[C5G G12C C24A C33G C49G A65G]", "yeast fitness": 0.573}, {"variant": "GUUCGGUUGGCGUAAUGGUAACCCGUCUCCCUCCUAAGGAGAAGACUGCGGGUUCGAGUCCCGUACGGAACG", "note": "[C5G G23C]", "yeast fitness": 0.695}, {"variant": "GUUCGGUUGGCGUAAUGGUAACGCAUCUCCCUCCUAAGGAGAAGACUACGGGUUCGAGUCCCGUACGGAACG", "note": "[C5G G25A G48A]", "yeast fitness": 0.724}, {"variant": "GUUCGGUUGCCGUAAUGGUAACGCGUCUCCCUCCGAAGGAGAAGACUGCAGGUUUGAGUCCCGUACGGCACG", "note": "[C5G G10C U35G G50A C55U A69C]", "yeast fitness": 0.607}, {"variant": "GUUCGGUUGAGGUAAGGGUAACGCGUCUCCCUGCUAAGGAGAAGACUGCGGGUUCGAGUCCCGUAUGGAACG", "note": "[C5G G10A C11G U16G C33G C66U]", "yeast fitness": "≤ 0.5"}, {"variant": "GUUCGGUUGGCGUAAUGGUAACACGUCUCCCCCCUAAGGAGAAGACUGCGGGUUCGAGUCACGUACGGAACG", "note": "[C5G G23A U32C C61A]", "yeast fitness": "≤ 0.5"}, {"variant": "GUUCGGUUGACGUAAUGGUAAUGCGUCUCCCUCCUACGGAGAAGACUGCGGGUUCAAGUCCCGUACGGAACG", "note": "[C5G G10A C22U A37C G56A]", "yeast fitness": "≤ 0.5"}, {"variant": "GUUCGGUUGGCGUAAUGGUAACACGUCUCCCUCCUAAGGAGAUGACUGCGGGUUCGAGUCCCGUGCGAAACG", "note": "[C5G G23A A43U A65G G68A]", "yeast fitness": "≤ 0.5"}, {"variant": "GUUCGGUUGGCGUAAUGGUAACGCCUCUCCCUCCUAAGGAGAAGACUGUGGGUUCGAGUCCCGUACGGAACG", "note": "[C5G G25C C49U]", "yeast fitness": 0.689}, {"variant": "GUUCGGUUCGCGUAAUGGUAACGCGUCUCCCUCCUAAGGUGAAGACUGCGGGUUCGAGUCCCGUAGGGAACG", "note": "[C5G G9C A40U C66G]", "yeast fitness": "≤ 0.5"}, {"variant": "GUUCGGUUGGCGUAAUGGUAACCCGUCUCCCUUCUAAGAAGACGACUGCGGGUUCGAGUCCCGUACGGAACG", "note": "[C5G G23C C33U G39A A43C]", "yeast fitness": "≤ 0.5"}, {"variant": "GUUCGGUUGACGUAAUGGUAACGCGUCUCCCUUCUAAGGAGAAGACUGCGGGUUCGAGUCCCGUCCGCAACG", "note": "[C5G G10A C33U A65C G68C]", "yeast fitness": 0.55}, {"variant": "GUUCGGUUGCCGGAAUGGUAACGCGUCUCCCUCCUACGGAGAAGACUGCGGGUUCAAGUCCCGUUCGGAACG", "note": "[C5G G10C U13G A37C G56A A65U]", "yeast fitness": 0.64}, {"variant": "GUUCGGUUGGCAUAAUGGUAACGCGUCACCCUCCUAAGGAGAAGACUGCGGGUUCGAGUCCCGUGCGGAACG", "note": "[C5G G12A U28A A65G]", "yeast fitness": 0.703}, {"variant": "GUUCGGUUGGCGUAAUCGUAACGCAUCUCCCUCCUAAGGCGAAGACUGCGGGUUCGAGACCCGUACGGAACG", "note": "[C5G G17C G25A A40C U59A]", "yeast fitness": 0.54}, {"variant": "GUUCGGUUGGCGUAAUGCUAACGCGCCACCCUCCUAAGGAGAAGACUGCGGGUUCGAGUCCCGUACGGAACG", "note": "[C5G G18C U26C U28A]", "yeast fitness": "≤ 0.5"}, {"variant": "GUUCGGUUCGCGUAAUGGUAACGCGUCUCCCUCCUAAGGAGGAGACUGCGGGUUCGAGUCCCGUACGGAACG", "note": "[C5G G9C A42G]", "yeast fitness": "≤ 0.5"}, {"variant": "GUUCGGUUGGCGUAAUGGUAACCCGUCUCCGUCCUAAGGAGAAGACUGCGGGUUCGAGUACCGUACGGAUCG", "note": "[C5G G23C C31G C60A A70U]", "yeast fitness": "≤ 0.5"}, {"variant": "GUUCGGUUGGCGUAAUGGUAACGCAUCUCCCUCCUAAGGAGAAGACUGCGGGUUCGAGUCCCGUACGGUACG", "note": "[C5G G25A A69U]", "yeast fitness": 0.75}, {"variant": "GUUCGGUUGGCGUAAUGGUAACGCGUCUCCCUCCUAAGAAGAAGACUGUGGGUUCGAGUCCCGUACGGAACG", "note": "[C5G G39A C49U]", "yeast fitness": 0.524}, {"variant": "GUUCGGUUGGCGUAAUCGUAACGCAUCUCCCUCCUAAGGAGAAGACUGCGGGUUCGAGUCCCGUACGGAGCG", "note": "[C5G G17C G25A A70G]", "yeast fitness": "≤ 0.5"}, {"variant": "GUUCGGUUGGCGUAAUAGUAACGCGUCUCCCUUCUACGGAGAAGACUGCGGGUUCGAGUCCCGUCCGGAACG", "note": "[C5G G17A C33U A37C A65C]", "yeast fitness": "≤ 0.5"}, {"variant": "GUUCGGUUGACGUAAUGGUAACGCGUCUCCCUCCUAAGGAGGAGACUGCGGGUUUGAGUCCCGUACGGACCG", "note": "[C5G G10A A42G C55U A70C]", "yeast fitness": "≤ 0.5"}, {"variant": "GUUCGGUUGGCGUAAUGGUAACGCAUCUCCCUCCUAAGGAGAAGACUGCGGGUUCGAGUCGCGUACGGAACG", "note": "[C5G G25A C61G]", "yeast fitness": 0.564}, {"variant": "GUUCGGUUGGCGUAAUGGUAACGCCUCUCCCUCCUAAGGAGAAGAGUGCGGGUUCGAGUCCCGGACGGAACG", "note": "[C5G G25C C46G U64G]", "yeast fitness": "≤ 0.5"}, {"variant": "GUUCGGUUGGCGUAAUGGUAACGCCUCUCCCUCCUAAGGAGAAAACUGCGGGUUCGAGUCCCGUACGGAACG", "note": "[C5G G25C G44A]", "yeast fitness": "≤ 0.5"}]}]}
